Results of several laboratories.
Each line is one published result; the experiments were not run side by side.
ADORA2B: Adenosine receptor A2b (ADORA2B, Homo sapiens, UniProt P29275)
Melanocortin receptor 3: Melanocortin receptor 3 (Mus musculus, UniProt P33033)
PBRM1 bromodomain: Protein polybromo-1, bromodomain (PBRM1, Homo sapiens, UniProt Q86U86)

| SMILES | target | test | setting | endpoint | value |
| --- | --- | --- | --- | --- | --- |
| CNC(=O)COc1cc2cc(Nc3nc(N4CCC(C(=O)NCCCCCCCNC(=O)C[C@@H]5N=C(c6ccc(Cl)cc6)c6c(sc(C)c6C)-n6c(C)nnc65)CC4)ncc3Cl)cc(OC)c2n(C)c1=O | B-cell lymphoma 6 protein (BCL6, Homo sapiens, UniProt P41182, C67R/C84N/C8Q) | binding, ITC | – | Kd | > 1000 µM |
| C=CN1CCCn2c1nc1c2c(=O)n(C)c(=O)n1C | ADORA2B | ligand displacement, radioligand | cell membranes | Ki | > 10 µM |
| CSCC[C@H](NC(=O)[C@@H](NC(=O)[C@@H](N)Cc1ccc(O)cc1)C(C)C)C(=O)NCC(=O)N[C@@H](Cc1c[nH]cn1)C(=O)N[C@@H](Cc1ccccc1)C(=O)N[C@@H](CCCNC(=N)N)C(=O)N[C@@H](Cc1c[nH]c2ccccc12)C(=O)N[C@@H](CC(=O)O)C(=O)N[C@@H](CCCNC(=N)N)C(=O)O | Melanocortin receptor 3 | reporter gene, agonist | – | EC50 | 0.036 µM |
| Cc1ncsc1-c1ccc(CNC(=O)[C@@H]2C[C@@H](O)CN2C(=O)[C@@H](NC(=O)C2(F)CC2)C(C)(C)C)c(OCCOc2ccc(CN3CCN(c4cc(-c5ccccc5O)nnc4N)CC3)cc2)c1 | PBRM1 bromodomain | binding, SPR | – | Kd | 0.83 µM |
| C[N+]1(C)CCC(OC(=O)C(c2ccccc2)c2ccccc2)CC1 | Muscarinic acetylcholine receptor M1 (CHRM1, Homo sapiens, UniProt P11229) | ligand displacement, radioligand | – | IC50 | 0.00527 µM |
| CCCCN1CCC(COC(=O)c2ccc(N)c(OC)c2)CC1 | 5-hydroxytryptamine receptor 4 (HTR4, Homo sapiens, UniProt Q13639) | ligand displacement, radioligand | – | Ki | 0.0011 µM |
| N=C(N)NCCC[C@H](NC(=O)[C@H](CC(=O)O)NC(=O)[C@H](Cc1c[nH]c2ccccc12)NC(=O)[C@H](CCCNC(=N)N)NC(=O)[C@@H](N)Cc1ccccc1)C(=O)N[C@@H](Cc1ccccc1)C(=O)NCC(=O)O | Melanocortin receptor 3 | reporter gene, agonist | – | EC50 | > 100 µM |
| CC(C)CCCC(C)N1CCCn2c1nc1c2c(=O)n(C)c(=O)n1C (stereo not shown) | ADORA2B | ligand displacement, radioligand | cell membranes | Ki | > 10 µM |
| N=C(N)NCCC[C@H](NC(=O)[C@@H](N)CC(=O)O)C(=O)N[C@@H](Cc1ccccc1)C(=O)O | Melanocortin receptor 3 | reporter gene, agonist | – | EC50 | > 100 µM |
| CCCCCCCCCCCCC/C=C/[C@@H](O)[C@@H](N)COP(=O)(O)O | Potassium channel subfamily K member 2 (KCNK2, Homo sapiens, UniProt O95069) | binding, BRET | – | Kd | > 500 µM |
| CCN1CCCn2c1nc1c2c(=O)n(C)c(=O)n1C | ADORA2B | ligand displacement, radioligand | cell membranes | Ki | > 10 µM |
| N=C(N)NCCC[C@H](NC(=O)[C@H](CC(=O)O)NC(=O)[C@H](Cc1c[nH]c2ccccc12)NC(=O)[C@H](CCCNC(=N)N)NC(=O)[C@H](Cc1ccccc1)NC(=O)[C@@H](N)Cc1c[nH]cn1)C(=O)N[C@@H](Cc1ccccc1)C(=O)O | Melanocortin receptor 3 | reporter gene, agonist | – | EC50 | 6.6 µM |
| CCCN1CCCn2c1nc1c2c(=O)n(C)c(=O)n1C | ADORA2B | ligand displacement, radioligand | cell membranes | Ki | > 10 µM |
| Cc1cc2nc3c(=O)[nH]c(=O)nc-3n(C[C@H](O)[C@H](O)[C@H](O)COP(=O)(O)OP(=O)(O)OC[C@H]3O[C@@H](n4cnc5c(N)ncnc54)[C@H](O)[C@@H]3O)c2cc1C | Muscleblind-like protein 1 (Homo sapiens, UniProt Q9NR56) | binding | lysate | Kd | 0.023 µM |
| CCCCN1CCC(COC(=O)c2ccc(N)c(OCF)c2)CC1 | Beta-3 adrenergic receptor (ADRB3, Homo sapiens, UniProt P13945) | cell-free assay, radioligand | – | Ki | > 10 µM |
| CSCC[C@H](N)C(=O)NCC(=O)N[C@@H](Cc1c[nH]cn1)C(=O)N[C@@H](Cc1ccccc1)C(=O)N[C@@H](CCCNC(=N)N)C(=O)N[C@@H](Cc1c[nH]c2ccccc12)C(=O)N[C@@H](CC(=O)O)C(=O)N[C@@H](CCCNC(=N)N)C(=O)N[C@@H](Cc1ccccc1)C(=O)NCC(=O)O | Melanocortin receptor 3 | reporter gene, agonist | – | EC50 | 0.26 µM |
| Cc1noc(C)c1-c1ccc(-c2nc3cnccn3c2NC(C)(C)C)cc1 | Bromodomain-containing protein 2, BD2 (BRD2, Homo sapiens, UniProt P25440) | cell-free assay, competition with immobilised ligand | – | Kd | 0.095 µM |
| N=C(N)NCCC[C@H](NC(=O)[C@H](CC(=O)O)NC(=O)[C@H](Cc1c[nH]c2ccccc12)NC(=O)[C@H](CCCNC(=N)N)NC(=O)[C@@H](N)Cc1ccccc1)C(=O)N[C@@H](Cc1ccccc1)C(=O)O | Melanocortin receptor 3 | reporter gene, agonist | – | EC50 | 20.4 µM |
| COCCOc1ccc(N2CCN(CCn3ncc4c3nc(N)n3nc(-c5ccco5)nc43)CC2)cc1 | ADORA2B | ligand displacement, radioligand | cell membranes | Ki | > 1 µM |
| Cc1ncsc1-c1ccc(CNC(=O)[C@@H]2C[C@@H](O)CN2C(=O)[C@@H](NC(=O)C2(F)CC2)C(C)(C)C)c(OCCOCCOCCN2CCN(c3cc(-c4ccccc4O)nnc3N)CC2)c1 | PBRM1 bromodomain | binding, SPR | – | Kd | 2.7 µM |
| CCCCN1CCCn2c1nc1c2c(=O)n(CCC)c(=O)n1CCC | ADORA2B | ligand displacement, radioligand | cell membranes | Ki | 1.32 µM |
| N=C(N)NCCC[C@H](NC(=O)[C@H](CC(=O)O)NC(=O)[C@H](Cc1c[nH]c2ccccc12)NC(=O)[C@@H](N)CCCNC(=N)N)C(=O)N[C@@H](Cc1ccccc1)C(=O)NCC(=O)O | Melanocortin receptor 3 | reporter gene, agonist | – | EC50 | > 100 µM |
| CCNC(=O)[C@H]1O[C@@H](n2cnc3c(N)nc(NN=C[C@H]4CCC=CO4)nc32)[C@H](O)[C@@H]1O | ADORA2B | GTPγS binding, agonist | cell membranes | EC50 | 13.2 µM |
| N=C(N)NCCC[C@H](NC(=O)[C@@H](N)CC(=O)O)C(=O)N[C@@H](Cc1ccccc1)C(=O)NCC(=O)O | Melanocortin receptor 3 | reporter gene, agonist | – | EC50 | > 100 µM |
| CC(C)CC(C)N1CCCn2c1nc1c2c(=O)n(C)c(=O)n1C (stereo not shown) | ADORA2B | ligand displacement, radioligand | cell membranes | Ki | > 10 µM |
| Cc1[nH]c2ccccc2c1CCNC(=O)c1ccc(N(C)C)cc1 | Prostaglandin E2 receptor EP2 subtype (PTGER2, Homo sapiens, UniProt P43116) | cAMP, antagonist, TR-FRET | – | Kb | ~0.01 µM |
| CCCCOc1nc(N)c2[nH]c(=O)n(CCN)c2n1 | Toll-like receptor 7 (TLR7, Homo sapiens, UniProt Q9NYK1) | reporter gene, agonist | – | EC50 | 127 µM |
| CC(=O)N[C@H](C(=O)N1C[C@H](O)C[C@H]1C(=O)NCc1ccc(-c2scnc2C)cc1)C(C)(C)SCCCCCCNC(=O)C[C@@H]1N=C(c2ccc(Cl)cc2)c2c(sc(C)c2C)-n2c(C)nnc21 | Bromodomain-containing protein 2, BD1 (BRD2, Homo sapiens, UniProt P25440) | binding, ITC | – | Kd | 0.111 µM |
